ChEMBL document CHEMBL1140196, “Synthesis and biological activities of some new fluorinated coumarins and 1-aza coumarins” (Eur J Med Chem, 2008)

How the values were obtained:
Macrophomina phaseolina [1] = assay: Antifungal activity against Rhizoctonia bataticola at 50 ug/mL after 48 hrs by cup-plate method; assay type: functional
Escherichia coli [2] = assay: Antibacterial activity against Escherichia coli at 25 ug/mL after 48 hrs by cup-plate method; assay type: functional; settings: for zone of inhibition at 25 µg/mL: read-out: IZ
Bacillus [3] = assay: Antibacterial activity against […] at 50 ug/mL after 48 hrs by cup-plate method; assay type: functional
Rattus norvegicus [4] = assay: Antiinflammatory activity in Wistar rat assessed as inhibition of formalin-induced paw oedema volume at 100 mg/kg, po administered 30 mins before formalin challenge after 4 hrs relative to control; assay type: functional
Outline: (§1)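 Oral dosing at 100 mg/kg as a 2% CMC suspension, 30 min before injecting 3.5% formalin into the paw. Groups of six Wistar rats of either sex. Paw volume read by mercury-displacement plethysmograph at 0 h (right after formalin) and at 1, 2, 3, 4 and 5 h. Percent inhibition versus plain 2% CMC controls; SEM reported.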

Macrophomina phaseolina [5] = assay: Antifungal activity against Rhizoctonia bataticola at 25 ug/mL after 48 hrs by cup-plate method; assay type: functional
Rattus norvegicus [6] = assay: Antiinflammatory activity in Wistar rat assessed as inhibition of formalin-induced paw oedema volume at 100 mg/kg, po administered 30 mins before formalin challenge after 5 hrs relative to control; assay type: functional; outline: as §1
Mus musculus = assay: Analgesic activity in albino mouse assessed as inhibition of acetic acid-induced writhing at 10 mg/kg, po; assay type: functional
Outline: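 Acetic acid writhing test: 0.6% acetic acid at 0.1 ml/10 g given intraperitoneally to albino mice of both sexes (18–22 g). Compounds given orally at 10 mg/kg as a suspension in 5% carboxymethyl cellulose. Indomethacin 10 mg/kg was the reference under the same conditions.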

Escherichia coli [7] = assay: Antibacterial activity against Escherichia coli at 100 ug/mL after 48 hrs by cup-plate method; assay type: functional
Macrophomina phaseolina [8] = assay: Antifungal activity against Rhizoctonia bataticola at 100 ug/mL after 48 hrs by cup-plate method; assay type: functional
Aspergillus niger [9] = assay: Antifungal activity against Aspergillus niger at 100 ug/mL after 48 hrs by cup-plate method; assay type: functional
Rattus norvegicus [10] = assay: Gastrointestinal toxicity in Wistar rat assessed as ulcerogenic effect at 400 mg/kg, po administered twice at 2 hrs interval after 4 hrs; assay type: organism-based; set-up: dose 400 mg/kg, route oral; settings: in vivo
Outline: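 Male Wistar rats fasted 36 h, then given 400 mg/kg orally twice, 2 h apart. Animals killed 4 h later and the stomach examined for lesions; ulcer index recorded.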

Bacillus [11] = assay: Antibacterial activity against […] at 25 ug/mL after 48 hrs by cup-plate method; assay type: functional; settings: for zone of inhibition at 25 µg/mL: read-out: IZ
Escherichia coli [12] = assay: Antibacterial activity against Escherichia coli at 50 ug/mL after 48 hrs by cup-plate method; assay type: functional
Rattus norvegicus [13] = assay: Antiinflammatory activity in Wistar rat assessed as inhibition of formalin-induced paw oedema volume at 100 mg/kg, po administered 30 mins before formalin challenge after 2 hrs relative to control; assay type: functional; outline: as §1
Rattus norvegicus [14] = assay: Antiinflammatory activity in Wistar rat assessed as inhibition of formalin-induced paw oedema volume at 100 mg/kg, po administered 30 mins before formalin challenge after 3 hrs relative to control; assay type: functional; outline: as §1
Aspergillus niger [15] = assay: Antifungal activity against Aspergillus niger at 50 ug/mL after 48 hrs by cup-plate method; assay type: functional
Aspergillus niger [16] = assay: Antifungal activity against Aspergillus niger at 25 ug/mL after 48 hrs by cup-plate method; assay type: functional; settings: for zone of inhibition at 25 µg/mL: read-out: IZ
[17] = Acute toxicity in po dosed albino mouse after 24 hrs; assay type: organism-based; settings: in vivo
Outline: (§2)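 Groups of six albino mice (20–25 g), fasted overnight, dosed once orally or intraperitoneally at 100 to 1000 mg kg^-1 body weight. Observed for 24 h for mortality and signs of acute toxicity (altered motor activity, tremors, convulsion, sedation, lacrimation). LD50 cut-off set at the highest dose tested, 1000 mg kg^-1.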

Rattus norvegicus [18] = assay: Antiinflammatory activity in Wistar rat assessed as inhibition of formalin-induced paw oedema volume at 100 mg/kg, po administered 30 mins before formalin challenge after 1 hr relative to control; assay type: functional; outline: as §1
Bacillus [19] = assay: Antibacterial activity against […] at 100 ug/mL after 48 hrs by cup-plate method; assay type: functional
[20] = Acute toxicity in ip dosed albino mouse after 24 hrs; assay type: organism-based; settings: in vivo; outline: as §2
Rattus norvegicus [21] = assay: Antiinflammatory activity in Wistar rat assessed as inhibition of formalin-induced paw oedema volume at 10 mg/kg, po administered 30 mins before formalin challenge after 2 hrs relative to control; assay type: functional
Outline: (§3)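 Reference arm of the formalin paw-oedema test: oral dose of 10 mg/kg, 30 min before 3.5% formalin, in groups of six Wistar rats of either sex. Paw volume read by mercury-displacement plethysmograph at 0 to 5 h. Percent inhibition versus 2% CMC vehicle controls.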

Rattus norvegicus [22] = assay: Antiinflammatory activity in Wistar rat assessed as inhibition of formalin-induced paw oedema volume at 10 mg/kg, po administered 30 mins before formalin challenge after 5 hrs relative to control; assay type: functional; outline: as §3
Rattus norvegicus [23] = assay: Antiinflammatory activity in Wistar rat assessed as inhibition of formalin-induced paw oedema volume at 10 mg/kg, po administered 30 mins before formalin challenge after 1 hr relative to control; assay type: functional; outline: as §3
Rattus norvegicus [24] = assay: Gastrointestinal toxicity in Wistar rat assessed as ulcerogenic effect at 10 mg/kg, po administered twice at 2 hrs interval after 4 hrs; assay type: organism-based; set-up: dose 10 mg/kg, route oral; settings: in vivo
Outline: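 Male Wistar rats fasted 36 h, then given indomethacin suspended in 1% CMC orally at 2 × 10 mg/kg, 2 h apart. Animals killed after 4 h and the stomach examined for lesions; ulcer index recorded.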

Rattus norvegicus [25] = assay: Antiinflammatory activity in Wistar rat assessed as inhibition of formalin-induced paw oedema volume at 10 mg/kg, po administered 30 mins before formalin challenge after 4 hrs relative to control; assay type: functional; outline: as §3
Rattus norvegicus [26] = assay: Antiinflammatory activity in Wistar rat assessed as inhibition of formalin-induced paw oedema volume at 10 mg/kg, po administered 30 mins before formalin challenge after 3 hrs relative to control; assay type: functional; outline: as §3

| Compound | inhibition at 50 µg/mL (Macrophomina phaseolina [1]) [%] | inhibition at 25 µg/mL (Escherichia coli [2]) [%] | zone of inhibition at 25 µg/mL (Escherichia coli [2]) [mm] | inhibition at 50 µg/mL (Bacillus [3]) [%] | inhibition in vivo at 100 mg/kg (Rattus norvegicus [4]) [%] | inhibition at 25 µg/mL (Macrophomina phaseolina [5]) [%] | inhibition in vivo at 100 mg/kg (Rattus norvegicus [6]) [%] | inhibition in vivo at 10 mg/kg (Mus musculus) [%] | inhibition at 100 µg/mL (Escherichia coli [7]) [%] | inhibition at 100 µg/mL (Macrophomina phaseolina [8]) [%] | inhibition at 100 µg/mL (Aspergillus niger [9]) [%] | UI (Rattus norvegicus [10]) | inhibition at 25 µg/mL (Bacillus [11]) [%] | inhibition at 50 µg/mL (Escherichia coli [12]) [%] | inhibition in vivo at 100 mg/kg (Rattus norvegicus [13]) [%] | inhibition in vivo at 100 mg/kg (Rattus norvegicus [14]) [%] | inhibition at 50 µg/mL (Aspergillus niger [15]) [%] | LD50 at 24 h [17] [mg/kg] | inhibition in vivo at 100 mg/kg (Rattus norvegicus [18]) [%] | LD50 at 24 h [20] [mg/kg] | also measured |
| --- | --- | --- | --- | --- | --- | --- | --- | --- | --- | --- | --- | --- | --- | --- | --- | --- | --- | --- | --- | --- | --- |
| O=c1cc(COc2ccc(F)cc2)c2cc(Cl)ccc2[nH]1 | 68 | 45 | 88 | 51 | 71 | 50 | 80 | 26.9 | 81 | 84 | 75 | 71.42 | 28 | 62 | 28 | 57 | 44 | > 1000 | 39 | > 800 | zone of inhibition at 25 µg/mL (Bacillus [11]): 60 mm; inhibition at 25 µg/mL (Aspergillus niger [16]): 29%; zone of inhibition at 25 µg/mL (Aspergillus niger [16]): 62 mm; inhibition at 100 µg/mL (Bacillus [19]): 80% |
| O=c1cc(CNc2ccc(F)cc2)c2cc(Cl)ccc2[nH]1 | 56 | 26 | 60 | 41 | 59 | 44 | 77 | 7.99 | 70 | 75 | 77 | 58.57 | 22 | 50 | 12 | 46 | 47 | > 1000 | 9 | > 700 | zone of inhibition at 25 µg/mL (Bacillus [11]): 52 mm; inhibition at 25 µg/mL (Aspergillus niger [16]): 35%; zone of inhibition at 25 µg/mL (Aspergillus niger [16]): 70 mm; inhibition at 100 µg/mL (Bacillus [19]): 76% |
| COc1ccc2c(c1)c(CC(=O)O)c(C)n2C(=O)c1ccc(Cl)cc1 [INDOMETHACIN] | – | – | – | – | – | – | – | 46.2 | – | – | – | – | – | – | – | – | – | 25 | – | 15 | inhibition in vivo at 10 mg/kg (Rattus norvegicus [21]): 43%; inhibition in vivo at 10 mg/kg (Rattus norvegicus [22]): 85%; inhibition in vivo at 10 mg/kg (Rattus norvegicus [23]): 35%; UI (Rattus norvegicus [24]): 185.14; inhibition in vivo at 10 mg/kg (Rattus norvegicus [25]): 76%; inhibition in vivo at 10 mg/kg (Rattus norvegicus [26]): 75% |
| O=c1cc(CNc2ccc(F)cc2)c2ccc(Cl)cc2[nH]1 | 62 | 32 | 68 | 44 | 57 | 48 | 77 | 28.6 | 73 | 79 | 80 | 61.42 | 27 | 54 | 4 | 42 | 52 | > 1000 | 4 | > 700 | zone of inhibition at 25 µg/mL (Bacillus [11]): 58 mm; inhibition at 25 µg/mL (Aspergillus niger [16]): 41%; zone of inhibition at 25 µg/mL (Aspergillus niger [16]): 78 mm; inhibition at 100 µg/mL (Bacillus [19]): 78% |
| O=c1cc(COc2ccc(F)cc2)c2ccccc2[nH]1 | – | – | – | – | 63 | – | 77 | 15.8 | – | – | – | 60.71 | – | – | 23 | 52 | – | > 1000 | 35 | > 800 | – |
| O=c1cc(COc2ccc(F)cc2)c2ccc(Cl)cc2[nH]1 | 72 | 34 | 72 | 40 | 66 | 55 | 78 | 61.3 | 78 | 86 | 79 | 67.5 | 22 | 56 | 24 | 54 | 47 | > 1000 | 24 | > 800 | zone of inhibition at 25 µg/mL (Bacillus [11]): 52 mm; inhibition at 25 µg/mL (Aspergillus niger [16]): 34%; zone of inhibition at 25 µg/mL (Aspergillus niger [16]): 68 mm; inhibition at 100 µg/mL (Bacillus [19]): 76% |
| Cc1cccc2c(CNc3ccc(F)cc3)cc(=O)[nH]c12 | – | – | – | – | 73 | – | 85 | 67 | – | – | – | 55.35 | – | – | 28 | 6 | – | > 1000 | 23 | > 700 | – |
| O=c1cc(COc2ccc(F)cc2)c2cc(Cl)ccc2o1 | 74 | 51 | 92 | 71 | 71 | 65 | 80 | 56.2 | 94 | 89 | 89 | 66.66 | 64 | 60 | 38 | 58 | 71 | > 1000 | 39 | > 700 | inhibition at 25 µg/mL (Aspergillus niger [16]): 61%; inhibition at 100 µg/mL (Bacillus [19]): 97% |
| O=c1cc(CNc2ccc(F)cc2)c2c(ccc3ccccc32)o1 | – | – | – | – | 60 | – | 77 | 10.5 | – | – | – | 64.93 | – | – | 35 | 53 | – | > 1000 | 63 | > 800 | – |
| O=c1cc(COc2ccc(F)cc2)c2ccc3ccccc3c2o1 | – | – | – | – | 66 | – | 75 | 23.2 | – | – | – | 61.8 | – | – | 30 | 45 | – | > 1000 | 46 | > 800 | – |
| Cc1ccc2c(CNc3ccc(F)cc3)cc(=O)oc2c1 | 49 | 27 | 58 | 55 | 67 | 26 | 83 | 3.96 | 73 | 70 | 67 | 64.93 | 28 | 46 | 37 | 54 | 33 | > 1000 | 62 | > 800 | zone of inhibition at 25 µg/mL (Bacillus [11]): 60 mm; inhibition at 25 µg/mL (Aspergillus niger [16]): 14%; zone of inhibition at 25 µg/mL (Aspergillus niger [16]): 40 mm; inhibition at 100 µg/mL (Bacillus [19]): 74% |
| O=c1cc(CNc2ccc(F)cc2)c2ccc3ccccc3c2o1 | – | – | – | – | 71 | – | 81 | 76.4 | – | – | – | 64.93 | – | – | 54 | 53 | – | > 1000 | 81 | > 700 | – |
